Laboratory results: ChEMBL document CHEMBL1770104, “Design, synthesis and antifungal activities of novel pyrrole alkaloid analogs” (Eur J Med Chem, 2011)
In brackets after ≈: the same amount, converted by molar mass.

Legend:
Alternaria solani [1] = experiment: Antimicrobial activity against Alternaria solani at 50 ug/mL by mycelium growth rate method; type: functional
Procedure, shortened: (§1)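 Mycelium growth-rate assay with anthranilamide and fenpiclonil as controls. Colony diameter is measured once the mycelia have grown completely, and the inhibition rate is calculated from the diameters by formula.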

Mycosphaerella arachidis [2] = experiment: Antimicrobial activity against Cercospora arachidicola at 50 ug/mL by mycelium growth rate method; type: functional; procedure, shortened: as §1
Fusarium [3] = experiment: Antimicrobial activity against Fusarium […] at 50 ug/mL by mycelium growth rate method; type: functional; procedure, shortened: as §1
Fusarium graminearum [4] = experiment: Antimicrobial activity against Gibberella zeae at 50 ug/mL by mycelium growth rate method; type: functional
Procedure, shortened: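 Mycelium growth rate assay with anthranilamide and fenpiclonil as controls. Once mycelia had grown completely, the mycelial diameter was measured and the inhibition rate was calculated from it by formula.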

[5] = system: Botryosphaeria berengeriana; experiment: Antimicrobial activity against Physalospora piricola at 50 ug/mL by mycelium growth rate method; type: functional; procedure, shortened: as §1
Alternaria solani [6] = experiment: Antimicrobial activity against Alternaria solani by mycelium growth rate method; type: functional, organism-based; procedure, shortened: as §1
Mycosphaerella arachidis [7] = experiment: Antimicrobial activity against Cercospora arachidicola by mycelium growth rate method; type: functional, organism-based; procedure, shortened: as §1
Fusarium [8] = experiment: Antimicrobial activity against Fusarium […] by mycelium growth rate method; type: functional, organism-based; procedure, shortened: as §1
Fusarium graminearum [9] = experiment: Antimicrobial activity against Gibberella zeae by mycelium growth rate method; type: functional, organism-based
[10] = system: Botryosphaeria berengeriana; experiment: Antimicrobial activity against Physalospora piricola by mycelium growth rate method; type: functional, organism-based; procedure, shortened: as §1

SMILES | inhibition at 50 µg/mL (Alternaria solani [1]) [%] | inhibition at 50 µg/mL (Mycosphaerella arachidis [2]) [%] | inhibition at 50 µg/mL (Fusarium [3]) [%] | inhibition at 50 µg/mL (Fusarium graminearum [4]) [%] | inhibition at 50 µg/mL [5] [%] | EC50 (Alternaria solani [6]) [µg/mL] | EC50 (Mycosphaerella arachidis [7]) [µg/mL] | EC50 (Fusarium [8]) [µg/mL] | EC50 (Fusarium graminearum [9]) [µg/mL] | EC50 [10] [µg/mL]
N#Cc1cccc(CONC(=O)c2cc(Br)c(Br)[nH]2)c1 | 21.1 | 35.7 | 18 | 8.8 | 25.3 |  |  |  |  | 
N#Cc1ccc(CONC(=O)c2cc(Br)c(Br)[nH]2)cc1 | 31.6 | 35 | 19 | 20.6 | 48.1 |  |  |  |  | 
O=C(NOCc1ccc([N+](=O)[O-])cc1)c1cc(Br)c(Br)[nH]1 | 26.7 | 18.8 | 17.6 | 13 | 16.7 |  |  |  |  | 
CO/C=C(/C(=O)OC)c1ccccc1CONC(=O)c1cc(Br)c(Br)[nH]1 | 52.4 | 26.7 | 6.7 | 0 | 13.6 |  |  |  |  | 
C#CCOc1ccc(CONC(=O)c2ccc[nH]2)cc1OC | 35.3 | 20 | 16.7 | 9.1 | 100 | > 50 | > 50 | > 50 | > 50 | 4.5 (≈ 15 µM)
O=C(NOCc1ccc(F)cc1)c1ccc[nH]1 | 0 | 12 | 0 | 7 | 6.2 |  |  |  |  | 
CO/C=C(/C(=O)OC)c1ccccc1CONC(=O)c1ccc[nH]1 | 0 | 13.3 | 0 | 8.5 | 16.1 |  |  |  |  | 
C#CCOc1ccc(CONC(=O)c2[nH]c(Br)c(Br)c2Br)cc1OC | 11.8 | 33.3 | 22.2 | 9.1 | 25.8 |  |  |  |  | 
O=C(NOCc1ccc(F)cc1)c1[nH]c(Br)c(Br)c1Br | 19.2 | 28 | 8.3 | 15.5 | 18.5 |  |  |  |  | 
CO/C=C(/C(=O)OC)c1ccccc1CONC(=O)c1[nH]c(Br)c(Br)c1Br | 5.9 | 26.7 | 27.8 | 13.6 | 25 |  |  |  |  | 
C#CCOc1ccc(CONC(=O)c2cc(Cl)c(Cl)[nH]2)cc1OC | 42.3 | 44 | 0 | 21.1 | 6.2 |  |  |  |  | 
O=C(NOCc1ccc(F)cc1)c1cc(Cl)c(Cl)[nH]1 | 30.8 | 16 | 22.2 | 19.5 | 18.5 |  |  |  |  | 
CO/C=C(/C(=O)OC)c1ccccc1CONC(=O)c1cc(Cl)c(Cl)[nH]1 | 42.3 | 40 | 8.3 | 21.1 | 24.7 |  |  |  |  | 
C#CCOc1ccc(CON(C)C(=O)c2ccc[nH]2)cc1OC | 13.3 | 19.2 | 31.6 | 0 | 5.8 |  |  |  |  | 
C#CCOc1ccc(CON(C)C(=O)c2cccn2C)cc1OC | 16.7 | 7.7 | 31.6 | 20 | 6 |  |  |  |  | 
C#CCOc1ccc(CONC(=O)c2cc(Br)c(Br)[nH]2)cc1OC | 64.9 | 56.3 | 47.1 | 8.7 | 90 | 20 (≈ 43.7 µM) | 24.4 (≈ 53.2 µM) | > 50 | > 50 | 9.78 (≈ 21.3 µM)

SMILES | inhibition at 50 µg/mL (Alternaria solani [1]) [%] | inhibition at 50 µg/mL (Mycosphaerella arachidis [2]) [%] | inhibition at 50 µg/mL (Fusarium [3]) [%] | inhibition at 50 µg/mL (Fusarium graminearum [4]) [%] | inhibition at 50 µg/mL [5] [%] | EC50 (Alternaria solani [6]) [µg/mL] | EC50 (Mycosphaerella arachidis [7]) [µg/mL] | EC50 (Fusarium [8]) [µg/mL] | EC50 (Fusarium graminearum [9]) [µg/mL] | EC50 [10] [µg/mL]
COc1ccc(CONC(=O)c2cc(Br)c(Br)[nH]2)cc1OC | 73.3 | 60 | 41.2 | 4.6 | 50 |  |  |  |  | 
O=C(NOCc1ccc2c(c1)OCO2)c1cc(Br)c(Br)[nH]1 | 31.6 | 75 | 23.8 | 14.7 | 18.5 |  |  |  |  | 
O=C(NOCc1ccccc1)c1cc(Br)c(Br)[nH]1 | 66.7 | 53.3 | 40 | 9.1 | 40.9 |  |  |  |  | 
O=C(NOCc1ccccc1F)c1cc(Br)c(Br)[nH]1 | 76.2 | 50.3 | 41.2 | 18.2 | 27.3 |  |  |  |  | 
O=C(NOCc1cccc(F)c1)c1cc(Br)c(Br)[nH]1 | 61.9 | 54 | 40.8 | 4.5 | 40.9 |  |  |  |  | 
O=C(NOCc1ccc(F)cc1)c1cc(Br)c(Br)[nH]1 | 66.5 | 62.5 | 58 | 21.7 | 55.1 |  |  |  |  | 
O=C(NOCc1ccccc1Cl)c1cc(Br)c(Br)[nH]1 | 19 | 20 | 0 | 13.6 | 13.4 |  |  |  |  | 
O=C(NOCc1cccc(Cl)c1)c1cc(Br)c(Br)[nH]1 | 66.7 | 80 | 47 | 17.4 | 38.9 |  |  |  |  | 
O=C(NOCc1ccc(Cl)nc1)c1cc(Br)c(Br)[nH]1 | 5.3 | 28.6 | 23.8 | 0 | 37 |  |  |  |  | 
O=C(NOCc1ccc(Cl)cc1Cl)c1cc(Br)c(Br)[nH]1 | 21.1 | 35.7 | 33.3 | 11.8 | 33.3 |  |  |  |  | 
O=C(NOCc1ccc(Cl)c(Cl)c1)c1cc(Br)c(Br)[nH]1 | 40 | 43.8 | 23.5 | 17.4 | 27.8 |  |  |  |  | 
O=C(NOCc1ccc(Br)cc1)c1cc(Br)c(Br)[nH]1 | 31.6 | 50 | 4.8 | 2.9 | 33.3 |  |  |  |  | 
N#Cc1ccccc1CONC(=O)c1cc(Br)c(Br)[nH]1 | 10.5 | 14.3 | 14 | 14.7 | 14.8 |  |  |  |  | 
NC(=O)c1ccccc1N [ANTHRANILAMIDE] | 42.3 | 52 | 27.8 | 38 | 43.2 |  |  |  |  | 
N#Cc1c[nH]cc1-c1cccc(Cl)c1Cl [FENPICLONIL] | 100 | 100 | 18 | 100 | 100 | 0.55 (≈ 2.32 µM) | 0.38 (≈ 1.6 µM) | > 50 | 1.71 (≈ 7.21 µM) | 0.8 (≈ 3.37 µM)
